In ChEMBL document CHEMBL4680078, “Inhibitors of the Cysteine Synthase CysM with Antibacterial Potency against Dormant Mycobacterium tuberculosis” (J Med Chem, 2016):
Active and inactive are the calls of the source. The calls are words filed in the database; no cut-off is given here.

Key:
[1] = system: Mycobacterium tuberculosis; experiment: Inhibition of Mycobacterium tuberculosis CysM expressed in Escherichia coli strain BL21 (DE3) assessed as apparent first-order rate constant for the formation of the alpha-aminoacrylate intermediate at 100 uM incubated for 5 mins in presence of OPS by spectrophotometry
Procedure, shortened: (§1)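 Orthogonal activity assay with recombinant CysM, following formation of the α-aminoacrylate intermediate in the first half-reaction with OPS. Apparent first-order rate constants (kobs) determined. Only residual activities below 20% are reliably quantified; >20% remaining activity is reported as a limit.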

[2] = Binding affinity to Mycobacterium tuberculosis CysM expressed in Escherichia coli strain BL21 (DE3) incubated for 5 mins by PLP fluorescence-based screening assay
Procedure, shortened: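 Binding measured by the rise in fluorescence emission of the enzyme-bound PLP cofactor on ligand binding, using recombinant CysM at 2 µM. Kd obtained by fitting the ligand concentration dependence to a 1:1 binding-site model. Affinities approaching sub-µM are limited by protein concentration.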

[3] = system: Mycobacterium tuberculosis; experiment: Antimycobacterial activity against Mycobacterium tuberculosis H37Rv grown under nutrient starvation condition assessed as reduction in nonreplicating cells count incubated for 7 days at 10 ug/ml; format: functional; details: for Activity: dose 10.0 µg/ml, time 7.0 day; for log(activity): dose 10 µg/ml, time 7 day
[4] = system: Mycobacterium tuberculosis; experiment: Antimycobacterial activity against Mycobacterium tuberculosis H37Rv assessed as inhibition of microbial growth incubated for 5 days by alamar blue assay; format: functional; details: 120 h, time 5 day
[5] = system: Mycobacterium tuberculosis; experiment: Inhibition of Mycobacterium tuberculosis CysM expressed in Escherichia coli strain BL21 (DE3) assessed as reduction in amino-acrylate intermediate formation by measuring residual enzyme activity at 100 uM incubated for 5 mins in presence of OPS by spectrophotometry; procedure, shortened: as §1
[6] = system: Mycobacterium tuberculosis; experiment: Selectivity index, ratio of Kd for binding affinity to Mycobacterium tuberculosis CysK2 to Kd for binding affinity to Mycobacterium tuberculosis CysM expressed in Escherichia coli strain BL21 (DE3)
[7] = Binding affinity to Mycobacterium tuberculosis CysK2 by PLP fluorescence-based screening assay
[8] = system: Mycobacterium tuberculosis; experiment: Bactericidal activity against Mycobacterium tuberculosis H37Rv grown under nutrient starvation condition assessed as reduction in nonreplicating cells count incubated for 7 days at 10 ug/ml in presence of 0.2 mM cysteine; format: functional, organism-based; details: dose 10.0 µg/ml, time 7.0 day
Procedure, shortened: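 Nutrient-starved, nonreplicating H37Rv culture exposed to compound at 10 µg/ml alongside added L-cysteine (series 0.0, 0.05, 0.2, 0.5 mM) and an untreated control. Viable bacteria counted by most probable number (MPN) assay. Run in triplicate.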

[9] = system: Mycobacterium tuberculosis; experiment: Selectivity index, ratio of Kd for binding affinity to Mycobacterium tuberculosis CysK1 to Kd for binding affinity to Mycobacterium tuberculosis CysM expressed in Escherichia coli strain BL21 (DE3)
[10] = Stability in presence of cysteine assessed as compound degradation incubated for 24 hrs by HPLC analysis; format: physicochemical
SH-SY5Y = experiment: Cytotoxicity in human SH-SY5Y cells assessed as reduction in cell viability at 10 uM incubated for 72 hrs by Cell-titer-Glo assay; format: cell-based
[11] = Binding affinity to Mycobacterium tuberculosis CysK1 by PLP fluorescence-based screening assay
[12] = target: T1, Cystathionine beta-synthase (Homo sapiens, UniProt P35520); experiment: (§2) Binding affinity to human CBS by PLP fluorescence-based screening assay
T1 sequence (P35520 whole entry): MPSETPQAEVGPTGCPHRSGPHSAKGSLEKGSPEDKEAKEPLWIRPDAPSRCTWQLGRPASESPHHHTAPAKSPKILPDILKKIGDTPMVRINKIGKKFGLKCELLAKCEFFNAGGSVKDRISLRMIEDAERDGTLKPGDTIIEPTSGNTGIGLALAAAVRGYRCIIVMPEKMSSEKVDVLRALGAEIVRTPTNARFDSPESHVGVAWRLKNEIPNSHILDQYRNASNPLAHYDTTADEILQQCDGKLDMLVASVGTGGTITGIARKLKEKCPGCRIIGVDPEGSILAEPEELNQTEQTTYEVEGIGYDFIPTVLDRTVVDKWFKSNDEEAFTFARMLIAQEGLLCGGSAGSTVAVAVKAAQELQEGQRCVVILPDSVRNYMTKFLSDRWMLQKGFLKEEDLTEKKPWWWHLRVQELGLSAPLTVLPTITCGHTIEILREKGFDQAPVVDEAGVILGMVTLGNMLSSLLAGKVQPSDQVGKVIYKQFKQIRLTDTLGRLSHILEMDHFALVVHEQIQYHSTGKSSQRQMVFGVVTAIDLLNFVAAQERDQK

[13] = Stability in presence of cysteine assessed as compound degradation incubated for 24 hrs by mass-spectrometry; format: physicochemical
THP-1 = experiment: Cytotoxicity in human THP-1 cells assessed as reduction in cell viability at 10 uM incubated for 72 hrs by Cell-titer-Glo assay; format: cell-based; details: thp-1, 72 h
J774.A1 = experiment: Cytotoxicity in mouse J774.A1 cells assessed as reduction in cell viability at 10 uM incubated for 72 hrs by Cell-titer-Glo assay; format: cell-based; details: j774.a1, 72 h
[14] = Binding affinity to Mycobacterium tuberculosis CysM by ITC analysis
HepG2 = experiment: Cytotoxicity in human HepG2 cells assessed as reduction in cell viability at 10 uM incubated for 72 hrs by Cell-titer-Glo assay; format: cell-based; details: hepg2, 72 h
[15] = Selectivity index, ratio of Kd for binding affinity to human CBS to Kd for binding affinity to Mycobacterium tuberculosis CysM expressed in Escherichia coli strain BL21 (DE3)
[16] = Stability in presence of cysteine assessed as compound degradation incubated for 24 hrs by spectroscopy analysis; format: physicochemical
[17] = target: T2, Cystathionine beta-synthase (Homo sapiens) (UniProt P35520); experiment: as §2
T2 sequence (whole entry): T1 sequence (P35520 whole entry)

O=C(Nc1ccc(Cl)c(Cl)c1)Nc1ccc(C(=O)O)cc1O
K [1]: > 20 min⁻¹ | Kd [2]: Not Active

COc1ccc(NC(=O)Nc2cccc(C(=O)O)c2)cc1
K [1]: 3.84 min⁻¹ | Activity [3]: inactive | MIC [4]: 21.8 µM | Activity [5]: 9.9% | Kd ([2]; read-out: Kd): 11.3 µM

Cc1ccc(C(=O)Nc2cccc(C(=O)O)c2)cc1
K [1]: > 20 min⁻¹ | Kd [2]: Not Active

Cc1ccc(NC(=O)Nc2cccc(C(=O)O)c2)cc1
K [1]: 1.92 min⁻¹ | MIC [4]: 23.1 µM | Activity [5]: 4.9% | Kd ([2]; read-out: Kd): 8 µM

O=C(O)c1cccc(NS(=O)(=O)c2ccc(Cl)c(Cl)c2)c1
K [1]: > 20 min⁻¹ | Kd [2]: Not Active

NNC(=O)c1ccncc1 [ISONIAZID]
log(activity) [3]: 1 | MIC [4]: 0.4 µM

CC(=O)c1ccc(NC(=O)Nc2cccc(C(=O)O)c2)cc1
K [1]: > 20 min⁻¹ | Kd ([2]; read-out: Kd): 111 µM

O=C(Nc1ccccc1)Nc1cccc(C(=O)O)c1
K [1]: 1.02 min⁻¹ | Activity [5]: 2.6% | Kd ([2]; read-out: Kd): 12.9 µM

O=C(Nc1cccc(C(=O)O)c1)Nc1ccc(Cl)c(Cl)c1
Ratio [6]: 15 | Kd [7]: 30.1 µM | Activity [8]: inactive | K [1]: 0.1 min⁻¹ | Ratio [9]: > 80 | Stabilty [10]: Unstable | Activity (SH-SY5Y): Non-Toxic | Kd [11]: 241 µM | Kd [12]: 94 µM | Stabilty [13]: Unstable | log(activity) [3]: 3 | Activity (THP-1): Non-Toxic | Activity (J774.A1): Non-Toxic | Kd [14]: 0.32 µM | Activity (HepG2): Non-Toxic | Ratio [15]: 300 | Stabilty [16]: Unstable | MIC [4]: 9.6 µM | Activity [5]: 0.3%

O=C(Nc1ccc(Cl)cc1)Nc1cccc(C(=O)O)c1
K [1]: 0.24 min⁻¹ | Activity (SH-SY5Y): Non-Toxic | Activity [3]: inactive | Activity (THP-1): Non-Toxic | Activity (J774.A1): Non-Toxic | Kd [14]: 3.4 µM | Activity (HepG2): Non-Toxic | MIC [4]: 21.5 µM | Activity [5]: 0.6%

O=C(Nc1ccc(Br)cc1)Nc1cccc(C(=O)O)c1
K [1]: 0.48 min⁻¹ | Activity (SH-SY5Y): Non-Toxic | Activity [3]: inactive | Activity (THP-1): Non-Toxic | Activity (J774.A1): Non-Toxic | Kd [14]: 1.4 µM | Activity (HepG2): Non-Toxic | MIC [4]: 18.6 µM | Activity [5]: 1.2%

O=C(Nc1cccc(-c2nnn[nH]2)c1)Nc1ccc(Cl)c(Cl)c1
K [1]: > 20 min⁻¹ | Kd [2]: Not Active

O=C(Nc1ccc(Cl)c(Cl)c1)Nc1ccc(O)c(C(=O)O)c1
K [1]: > 20 min⁻¹ | Kd [2]: Not Active

O=C(NCc1ccc(Cl)c(Cl)c1)Nc1cccc(C(=O)O)c1
K [1]: > 20 min⁻¹ | Kd ([2]; read-out: Kd): > 300 µM

O=C(Nc1ccc([N+](=O)[O-])cc1)Nc1cccc(C(=O)O)c1
K [1]: 2.22 min⁻¹ | Activity [3]: inactive | MIC [4]: 20.7 µM | Activity [5]: 5.7% | Kd ([2]; read-out: Kd): 10.5 µM

O=C(Nc1cccc(-c2ccccc2)c1)Nc1ccc(C(=O)O)c(O)c1
Activity [8]: inactive | K [1]: 0.48 min⁻¹ | log(activity) [3]: 3 | MIC [4]: 2.2 µM | Activity [5]: 1.2% | Kd ([2]; read-out: Kd): 4.5 µM

O=C(O)c1cccc(NC(=S)Nc2ccc(Cl)cc2)c1
K [1]: > 20 min⁻¹ | Kd ([2]; read-out: Kd): > 300 µM

O=C(Nc1cccc(C(=O)O)c1)Nc1cccc(-c2ccccc2)c1
Ratio [6]: 15 | Kd [7]: 22.6 µM | K [1]: 0.24 min⁻¹ | Ratio [9]: > 80 | Activity (SH-SY5Y): Non-Toxic | Kd [11]: 96.8 µM | Activity [17]: inactive | Activity (THP-1): Non-Toxic | Activity (J774.A1): Non-Toxic | Activity (HepG2): Non-Toxic | MIC [4]: 18.8 µM | Activity [5]: 0.6% | Kd ([2]; read-out: Kd): 1.7 µM

CO[C@H]1/C=C/O[C@@]2(C)Oc3c(C)c(O)c4c(O)c(c(/C=N/N5CCN(C)CC5)c(O)c4c3C2=O)NC(=O)/C(C)=C\C=C\[C@H](C)[C@H](O)[C@@H](C)[C@@H](O)[C@@H](C)[C@H](OC(C)=O)[C@@H]1C [RIFAMPIN]
MIC [4]: 0.5 µM

O=C(Nc1ccc(C(=O)O)c(O)c1)Nc1ccc(Cl)c(Cl)c1
K [1]: > 20 min⁻¹ | Kd [2]: Not Active

O=C(Nc1ccc(-c2cccc(Cl)c2Cl)cc1)Nc1cccc(C(=O)O)c1
Activity (SH-SY5Y): Non-Toxic | Activity (THP-1): Non-Toxic | Activity (J774.A1): Non-Toxic | Activity (HepG2): Non-Toxic

O=C(Nc1cccc(-c2ccccc2)c1)Nc1ccc(O)c(C(=O)O)c1
K [1]: 0.23 min⁻¹ | Activity (SH-SY5Y): Non-Toxic | Activity (THP-1): Non-Toxic | Activity (J774.A1): Non-Toxic | Kd [14]: 2.2 µM | Activity (HepG2): Non-Toxic | Activity [5]: 0.6%
